Experimental data taken from ChEMBL document CHEMBL1165991, “Synthesis and in vitro evaluation of novel 1,2,4-triazine derivatives as neuroprotective agents” (Bioorg Med Chem, 2010).
The source made the active and inactive calls. The rule behind the calls is not given here.

Experiments:
PC-12 [1] = assay: Neuroprotective activity in rat undifferentiated PC12 cells assessed as protection against H2O2-induced cell death at 10 uM treated 3 hrs before H2O2 challenge measured after 24 hrs by MTT assay relative to control; format: functional
Outline: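 Undifferentiated rat PC12 cells, grown in DMEM with 10% FBS and penicillin–streptomycin at 37 °C, 5% CO2, were seeded in 96-well plates. They were pretreated 3 h with compounds (0.5–20 µM), then exposed to H2O2 for 24 h. Viability was read by MTT reduction, formazan dissolved in DMSO, A550, as % of control; mean ± S.D., n = 3.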

PC-12 [2] = assay: Neuroprotective activity in differentiated rat PC12 cells assessed as decrease of H2O2-induced cleaved caspase 3 level treated 3 hrs before H2O2 challenge measured after 24 hrs by Western blot relative to untreated control; format: functional
Outline: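 PC12 cells grown in DMEM with 10% FBS at 37 °C, 5% CO2, and differentiated with NGF (50 ng/ml) every other day for 6 days. Pretreated 3 h with compound, then H2O2 (150 μM) added with compound for 24 h. Twenty μg protein run on 12% SDS-PAGE and blotted for cleaved caspase-3, reprobed for β-actin. ECL detection, densitometry ratio, median of three independent experiments.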

PC-12 [3] = assay: Neuroprotective activity in differentiated rat PC12 cells assessed as protection against H2O2-induced apoptosis at 10 uM treated 3 hrs before H2O2 challenge measured after 24 hrs by acridine orange/ethidium bromide double staining method; format: functional
Outline: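 NGF-differentiated PC12 cells were pretreated with compound, then given H2O2 150 μM for 24 h. Cells were harvested, washed in PBS and set to 10^6/ml, then stained with AO/EB (1:1, final 100 μg/ml). Fluorescence microscopy scored viable, early or late apoptotic, and necrotic nuclei in 10 random fields; three repeats.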

PC-12 [4] = assay: Neuroprotective activity in differentiated rat PC12 cells assessed as inhibition of H2O2-induced NF-kappaB nucleus accumulation treated 3 hrs before H2O2 challenge measured after 24 hrs by Western blot relative to untreated control; format: functional
Outline: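 Differentiated PC12 cells were pretreated 3 h with compound, then given H2O2 150 μM for 24 h. Nuclear protein (20 μg) was run on 12% SDS–PAGE, blotted to PVDF, probed with anti-NF-κB and reprobed for β-actin, with ECL detection. Band densities were taken as a ratio; median of three independent experiments.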

PC-12 [5] = assay: Neuroprotective activity in rat differentiated PC12 cells assessed as protection against H2O2-induced cell death at 10 uM treated 3 hrs before H2O2 challenge measured after 24 hrs by MTT assay relative to control; format: functional
Outline: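 Rat PC12 cells grown in DMEM with 10% FBS and penicillin–streptomycin at 37 °C, 5% CO2, then differentiated with NGF (50 ng/ml) every other day for 6 days. Compounds (0.5–20 µM) were added 3 h before H2O2 (150 µM) and kept present for 24 h more. MTT reduction, formazan dissolved in DMSO, A550; % of control cells; mean ± S.D., n = 3.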

PC-12 [6] = assay: Cytotoxicity against rat undifferentiated PC12 cells at 0.5 to 20 uM after 24 hrs by MTT assay; format: cell-based; details: pc-12, 24 h
Outline: (§1)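 PC12 cells grown in DMEM with 10% FBS and penicillin–streptomycin at 37 °C, 5% CO2. Differentiated cells were primed with NGF 50 ng/ml every other day for 6 days; undifferentiated cells had no NGF. Compound 0.5–20 μM without H2O2; MTT read at 24 h. Formazan dissolved in DMSO, A550 as % of control; mean ± S.D., n = 3.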

PC-12 [7] = assay: Cytotoxicity against rat differentiated PC12 cells at 0.5 to 20 uM after 24 hrs by MTT assay; format: cell-based; details: pc-12, 24 h; outline: as §1
PC-12 [8] = assay: Neuroprotective activity in rat differentiated PC12 cells assessed as protection against H2O2-induced cell death at 0.5 to 20 uM treated 3 hrs before H2O2 challenge measured after 24 hrs by MTT assay relative to control; format: functional, cell-based
Outline: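 NGF-differentiated PC12 cells (50 ng/ml every other day, 6 days) were pretreated 3 h with compound at 0.5–20 μM, then given H2O2 150 μM with compound for a further 24 h. Viability by MTT: formazan in DMSO, A550, expressed as % of control cells; mean ± S.D., n = 3.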

PC-12 [9] = assay: Neuroprotective activity in rat NGF treated differentiated PC12 cells assessed as restoration of H2O2-induced neuronal shape change at 10 uM treated 3 hrs before H2O2 challenge measured after 24 hrs by fluorescence microscopy analysis; format: functional, cell-based
Outline: (§2)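 PC12 cells were differentiated with NGF 50 ng/ml for 6 days, pretreated 3 h with compound, then exposed to H2O2 150 μM for 24 h. Morphology was judged by microscopy: cell shape, attachment to the plate surface and inter-neuronal networks.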

PC-12 [10] = assay: Neuroprotective activity in rat NGF treated differentiated PC12 cells assessed as restoration of H2O2-induced network changes at 10 uM treated 3 hrs before H2O2 challenge measured after 24 hrs by fluorescence microscopy analysis; format: functional, cell-based; outline: as §2
PC-12 [11] = assay: Neuroprotective activity in rat NGF treated differentiated PC12 cells assessed as restoration of H2O2-induced detached from culture plate at 10 uM treated 3 hrs before H2O2 challenge measured after 24 hrs by fluorescence microscopy analysis; format: functional, cell-based; outline: as §2

Row | Structure (SMILES) | Activity (PC-12 [1]) | fold change (FC) (PC-12 [2]) | Activity (PC-12 [3]) | fold change (FC) (PC-12 [4]) | Activity (PC-12 [5]) | Activity (PC-12 [6]) | Activity (PC-12 [7]) | Activity (PC-12 [8]) | Activity (PC-12 [9]) | Activity (PC-12 [10]) | Activity (PC-12 [11])
1 | CSc1nnc(-c2ccccc2)c(-c2ccccc2)n1 | 53% | 1.91 | 35% | 1.79 | 47% | Non-toxic | Non-toxic | – | – | – | –
2 | CCSc1nnc(-c2ccc(Cl)cc2)c(-c2ccc(Cl)cc2)n1 | 58% | 2 | 40% | 2 | – | Non-toxic | Non-toxic | – | – | – | –
3 | CCCCSc1nnc(-c2ccccc2)c(-c2ccccc2)n1 | – | – | – | – | – | – | – | inactive | – | – | –
4 | CCSc1nnc(-c2ccccc2)c(-c2ccccc2)n1 | 59% | 1.64 | 45% | 1.56 | 54% | Non-toxic | Non-toxic | – | – | – | –
5 | CCCSc1nnc(-c2ccc(Cl)cc2)c(-c2ccc(Cl)cc2)n1 | 60% | 1.92 | 40% | 1.89 | 45% | Non-toxic | Non-toxic | – | – | – | –
6 | CSc1nnc(-c2ccc(Cl)cc2)c(-c2ccc(Cl)cc2)n1 | 88% | 4.59 | 20% | 4.04 | 83% | Non-toxic | Non-toxic | – | Active | Active | Active
7 | CCCCSc1nnc(-c2ccc(Cl)cc2)c(-c2ccc(Cl)cc2)n1 | 63% | 1.83 | 40% | 1.78 | 50% | Non-toxic | Non-toxic | – | – | – | –
8 | CCCSc1nnc(-c2ccccc2)c(-c2ccccc2)n1 | – | – | – | – | – | – | – | inactive | inactive | inactive | inactive
